The source of these data is ChEMBL document CHEMBL2385012, “Caesalpins A-H, bioactive cassane-type diterpenes from the seeds of Caesalpinia minax” (J Nat Prod, 2013).

pIC50: −log10 of the molar value.

Holding throughout (format): functional, cell-based
In one test the test system is HepG2. Nature of the test: Cytotoxicity against human HepG2 cells assessed as growth inhibition after 48 hrs by MTT assay. The conditions noted are these: HepG2, 48 h. The essentials: (§1)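 Cells grown in DMEM with 10% FBS and seeded at 6 × 10^4 cells/mL. Five concentrations per compound added from DMSO, each tested in triplicate. Incubated 48 h at 37 °C under 5% CO2. MTT (4 mg/mL) added, then 4 h further incubation. Medium removed, formazan dissolved in DMSO, absorbance read at 570 nm. IC50 reported as mean ± SD of triplicate experiments. Doxorubicin served as positive control.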
For orientation: Tetrazolium dyes change colour on reduction, which living cells bring about.

For the next test, the system named is A549. As to the kind of experiment: Cytotoxicity against human A549 cells assessed as growth inhibition after 48 hrs by MTT assay. The note with it: A549, 48 h. The essentials: as §1
The subject of another test is MCF7. Nature of the test: Cytotoxicity against human MCF7 cells assessed as growth inhibition after 48 hrs by MTT assay. The conditions noted are these: MCF7, 48 h. The essentials:
as §1

Another test relates to AGS. Nature of the test: Cytotoxicity against human AGS cells assessed as growth inhibition after 48 hrs by MTT assay. The essentials:
as §1

The next test has as its system K562. As to the kind of experiment: Cytotoxicity against human K562 cells assessed as growth inhibition.

By pIC50 is commonly meant the IC50 on a negative log10 scale, so that one unit is a factor of ten.

In the case of `COC(=O)CC1=C(C)C2=C[C@H](OC(C)=O)[C@@]3(O)C(C)(C)CC[C@H](OC(C)=O)[C@]3(C)[C@H]2CC1=O`, the pIC50 with HepG2 was 5.33; in the test on A549 it was 4.84; in the test on MCF7, 5.68; in the test on AGS, less than 4.30.
The corresponding values for `COC(=O)CC1=C(C)[C@@H]2[C@@H](OC(C)=O)[C@H](OC(C)=O)[C@@]3(O)C(C)(C)CC[C@H](OC(C)=O)[C@]3(C)[C@H]2CC1=O` are 4.73, 4.60, 5.10 and 4.32.
The corresponding values for `COC(CC1=C(C)[C@@H]2[C@@H](OC(C)=O)[C@H](OC(C)=O)[C@@]3(O)C(C)(C)CC[C@H](OC(C)=O)[C@]3(C)[C@H]2CC1=O)OC` are 4.97, 4.50, 4.81 and 4.34.
The corresponding values for `CC(=O)O[C@H]1CCC(C)(C)C2=CC(=O)c3c(cc4occc4c3C)[C@]21C` are less than 4.30, 4.61, less than 4.30 and 5.19.
Consider `CC(=O)O[C@H]1CCC(C)(C)[C@]2(O)[C@@H](OC(C)=O)[C@H](O)c3c(cc4occc4c3C)[C@@]12C`, for which the negative logarithm of the IC50 (pIC50) in the test with HepG2, with A549, in the test with MCF7 and in the test on AGS was less than 4.30 in each case.
As to `CO[C@@]12C[C@H]3[C@@H](CC[C@@]4(O)C(C)(C)C[C@H](OC(C)=O)[C@H](OC(C)=O)[C@]34C)[C@@H](C)C1=CC(=O)O2`, the pIC50 in the test with HepG2 was less than 4.30; in the test on A549, less than 4.30; in the test with MCF7, 4.34; with AGS, less than 4.30.
With `C=C1C2=CC(=O)O[C@]2(OC)C[C@H]2[C@H]1[C@@H](O)C[C@@]1(O)C(C)(C)CC[C@H](OC(C)=O)[C@]21C`, the pIC50 is 4.46 in the test on HepG2, less than 4.30 in the test with A549, less than 4.30 with MCF7 and less than 4.30 with AGS.
For the compound `C=C1C2=CC(=O)O[C@]2(OC)C[C@H]2[C@H]1[C@@H](O)[C@H](OC(C)=O)[C@@]1(O)C(C)(C)CC[C@H](OC(C)=O)[C@]21C`, the pIC50 with HepG2 is 4.41; with A549, less than 4.30; in the test on MCF7 it was less than 4.30; in the test with AGS it was less than 4.30.
Turning to `CO[C@@]12C[C@H]3[C@@H](C[C@H](OC(C)=O)[C@@]4(O)C(C)(C)C[C@H](OC(C)=O)[C@H](OC(C)=O)[C@]34C)[C@](C)(O)C1=CC(=O)O2`, the pIC50 in the test with HepG2 is 4.33; in the test with A549, less than 4.30; with MCF7, less than 4.30; with AGS it was 4.54.
For `CC(=O)OC1CC(C)(C)[C@]2(O)C[C@H](O)[C@H]3[C@@H](C)C4=CC(=O)O[C@]4(O)C[C@@H]3[C@@]2(C)[C@H]1OC(C)=O` (stereo partly drawn), the pIC50 in the test with HepG2 is less than 4.30; in the test on A549, 4.50; in the test with MCF7, 4.44; in the test with AGS, less than 4.30.
Take `CC(=O)O[C@@H]1[C@@H]2[C@H](C=C3OC(=O)C=C3[C@@]2(C)O)[C@@]2(C)[C@@H](OC(C)=O)CCC(C)(C)[C@]2(O)[C@H]1OC(C)=O`: the pIC50 was less than 4.30 in the test on HepG2, less than 4.30 with A549, 4.39 with MCF7 and less than 4.30 in the test with AGS.
On to `CC(=O)O[C@H]1CC(C)(C)[C@]2(O)CC[C@H]3[C@@H](C)C4=CC(=O)OC4=C[C@@H]3[C@@]2(C)[C@H]1OC(C)=O`, for which the pIC50 with HepG2, in the test on A549, in the test with MCF7 and with AGS was less than 4.30 throughout.
`COc1cccc2c1C(=O)c1c(O)c3c(c(O)c1C2=O)C[C@@](O)(C(=O)CO)C[C@@H]3O[C@H]1C[C@H](N)[C@H](O)[C@H](C)O1` [DOXORUBICIN]: the pIC50 was 6.23 with HepG2, 6.13 with A549, 6.03 in the test with MCF7 and 5.92 in the test on AGS.
As to `C#C[C@@]12O[C@]1(C=O)[C@]1(C)CC[C@H]3C(C)(C)CCC[C@]3(C)[C@H]1CC2=O` [ESCOBARINE A], the pIC50 in the test with K562 was 5.60.
